Data as given in publication PMC2800315 (Japanese Journal of Clinical Oncology, 2009).

Tests used:
[1] = Safety and tolerability, adverse events; assay type: in vivo, Japanese patients
How it was run: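 Open-label 3+3 dose escalation with daily oral dosing up to 10 mg/day in 28-day cycles. Adverse events monitored throughout and graded by NCI CTCAE v3.0, recorded until 28 days after stopping. DLT: grade ≥3 haematologic or non-haematologic event, or grade ≥3 lab abnormality, within the first 4 weeks and suspected drug-related. Antiemetic and anti-hyperlipidaemia therapy allowed.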

[2] = 673 renal transplant patients; cited from earlier work
[3] = test system: advanced solid tumors; assay: Tumor response according to RECIST; assay type: in vivo, Japanese patients
How it was run: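 Patients had ≥1 measurable lesion and took continuous once-daily oral dosing in 28-day cycles, continued until progression. Tumour assessed by RECIST every 2 months and at study end. Outcomes summarised descriptively.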

[4] = test system: esophagogastric cancer; conditions: one esophagogastric cancer patient, daily dose of 5 mg; cited from earlier work
[5] = 2.5 mg/day (n = 3), G1/2, all courses
[6] = 2.5 mg/day (n = 3), G3/4, all courses
[7] = 5 mg/day (n = 3), G1/2, all courses
[8] = 5 mg/day (n = 3), G3/4, all courses
[9] = 10 mg/day (n = 3), G1/2, all courses
[10] = 10 mg/day (n = 3), G3/4, all courses
[11] = Total, all doses and grades, all courses
[12] = one patient with esophageal carcinoma, 10 mg/day, day 58

## CO[C@H]1C[C@@H]2CC[C@@H](C)[C@@](O)(O2)C(=O)C(=O)N2CCCC[C@H]2C(=O)O[C@H]([C@H](C)C[C@@H]2CC[C@@H](OCCO)[C@H](OC)C2)CC(=O)[C@H](C)/C=C(\C)[C@@H](O)[C@@H](OC)C(=O)[C@H](C)C[C@H](C)/C=C/C=C/C=C/1C [RAD001, everolimus]
[1]; [5]
  Number of patients with adverse event: Anemia: 0
  Number of patients with adverse event: Anorexia: 1
  Number of patients with adverse event: Diarrhea: 0
  Number of patients with adverse event: Elevated ALT or AST: 2
  Number of patients with adverse event: Fatigue: 0
  Number of patients with adverse event: Glucose tolerance impaired: 0
  Number of patients with adverse event: Hemorrhage: 0
  Number of patients with adverse event: Hyperglycemia: 0
  Number of patients with adverse event: Hypertension: 1
  Number of patients with adverse event: Leukopenia: 1
  Number of patients with adverse event: Mucosal inflammation: 0
  Number of patients with adverse event: Nausea: 1
  Number of patients with adverse event: Neutropenia: 1
  Number of patients with adverse event: Pneumonitis: 0
  Number of patients with adverse event: Rash: 0
  Number of patients with adverse event: Stomatitis: 1
  Number of patients with adverse event: Thrombocytopenia: 0
  Number of patients with adverse event: Weight decreased: 1
[1]; [6]
  Number of patients with adverse event: Anemia: 0
  Number of patients with adverse event: Anorexia: 0
  Number of patients with adverse event: Diarrhea: 0
  Number of patients with adverse event: Elevated ALT or AST: 0
  Number of patients with adverse event: Fatigue: 0
  Number of patients with adverse event: Glucose tolerance impaired: 0
  Number of patients with adverse event: Hemorrhage: 0
  Number of patients with adverse event: Hyperglycemia: 0
  Number of patients with adverse event: Hypertension: 0
  Number of patients with adverse event: Leukopenia: 0
  Number of patients with adverse event: Mucosal inflammation: 0
  Number of patients with adverse event: Nausea: 0
  Number of patients with adverse event: Neutropenia: 0
  Number of patients with adverse event: Pneumonitis: 0
  Number of patients with adverse event: Rash: 0
  Number of patients with adverse event: Stomatitis: 0
  Number of patients with adverse event: Thrombocytopenia: 0
  Number of patients with adverse event: Weight decreased: 0
[1]; [7]
  Number of patients with adverse event: Anemia: 0
  Number of patients with adverse event: Anorexia: 2
  Number of patients with adverse event: Diarrhea: 2
  Number of patients with adverse event: Elevated ALT or AST: 0
  Number of patients with adverse event: Fatigue: 1
  Number of patients with adverse event: Glucose tolerance impaired: 1
  Number of patients with adverse event: Hemorrhage: 0
  Number of patients with adverse event: Hyperglycemia: 0
  Number of patients with adverse event: Hypertension: 0
  Number of patients with adverse event: Leukopenia: 2
  Number of patients with adverse event: Mucosal inflammation: 0
  Number of patients with adverse event: Nausea: 0
  Number of patients with adverse event: Neutropenia: 0
  Number of patients with adverse event: Pneumonitis: 1
  Number of patients with adverse event: Rash: 1
  Number of patients with adverse event: Stomatitis: 0
  Number of patients with adverse event: Thrombocytopenia: 2
  Number of patients with adverse event: Weight decreased: 0
[1]; [8]
  Number of patients with adverse event: Anemia: 0
  Number of patients with adverse event: Anorexia: 0
  Number of patients with adverse event: Diarrhea: 0
  Number of patients with adverse event: Elevated ALT or AST: 0
  Number of patients with adverse event: Fatigue: 0
  Number of patients with adverse event: Glucose tolerance impaired: 0
  Number of patients with adverse event: Hemorrhage: 0
  Number of patients with adverse event: Hyperglycemia: 0
  Number of patients with adverse event: Hypertension: 0
  Number of patients with adverse event: Leukopenia: 0
  Number of patients with adverse event: Mucosal inflammation: 0
  Number of patients with adverse event: Nausea: 0
  Number of patients with adverse event: Neutropenia: 0
  Number of patients with adverse event: Pneumonitis: 0
  Number of patients with adverse event: Rash: 0
  Number of patients with adverse event: Stomatitis: 0
  Number of patients with adverse event: Thrombocytopenia: 0
  Number of patients with adverse event: Weight decreased: 0
[1]; [9]
  Number of patients with adverse event: Anemia: 1
  Number of patients with adverse event: Anorexia: 1
  Number of patients with adverse event: Diarrhea: 0
  Number of patients with adverse event: Elevated ALT or AST: 0
  Number of patients with adverse event: Fatigue: 0
  Number of patients with adverse event: Glucose tolerance impaired: 0
  Number of patients with adverse event: Hemorrhage: 0
  Number of patients with adverse event: Hyperglycemia: 0
  Number of patients with adverse event: Hypertension: 0
  Number of patients with adverse event: Leukopenia: 0
  Number of patients with adverse event: Mucosal inflammation: 2
  Number of patients with adverse event: Nausea: 1
  Number of patients with adverse event: Neutropenia: 0
  Number of patients with adverse event: Pneumonitis: 0
  Number of patients with adverse event: Rash: 3
  Number of patients with adverse event: Stomatitis: 0
  Number of patients with adverse event: Thrombocytopenia: 3
  Number of patients with adverse event: Weight decreased: 1
[1]; [10]
  Number of patients with adverse event: Anemia: 0
  Number of patients with adverse event: Anorexia: 0
  Number of patients with adverse event: Diarrhea: 0
  Number of patients with adverse event: Elevated ALT or AST: 0
  Number of patients with adverse event: Fatigue: 1
  Number of patients with adverse event: Glucose tolerance impaired: 0
  Number of patients with adverse event: Hemorrhage: 1
  Number of patients with adverse event: Hyperglycemia: 1
  Number of patients with adverse event: Hypertension: 0
  Number of patients with adverse event: Leukopenia: 0
  Number of patients with adverse event: Mucosal inflammation: 0
  Number of patients with adverse event: Nausea: 0
  Number of patients with adverse event: Neutropenia: 0
  Number of patients with adverse event: Pneumonitis: 0
  Number of patients with adverse event: Rash: 0
  Number of patients with adverse event: Stomatitis: 1
  Number of patients with adverse event: Thrombocytopenia: 0
  Number of patients with adverse event: Weight decreased: 0
[1]; Japanese patients with advanced solid malignancies
  Dosage recommended for further development: 10 mg/day
[1]; [11]
  Number of patients with adverse event: Anemia: 1
  Number of patients with adverse event: Anorexia: 4
  Number of patients with adverse event: Diarrhea: 2
  Number of patients with adverse event: Elevated ALT or AST: 2
  Number of patients with adverse event: Fatigue: 2
  Number of patients with adverse event: Glucose tolerance impaired: 1
  Number of patients with adverse event: Hemorrhage: 1
  Number of patients with adverse event: Hyperglycemia: 1
  Number of patients with adverse event: Hypertension: 1
  Number of patients with adverse event: Leukopenia: 3
  Number of patients with adverse event: Mucosal inflammation: 2
  Number of patients with adverse event: Nausea: 2
  Number of patients with adverse event: Neutropenia: 1
  Number of patients with adverse event: Pneumonitis: 1
  Number of patients with adverse event: Rash: 4
  Number of patients with adverse event: Stomatitis: 2
  Number of patients with adverse event: Thrombocytopenia: 5
  Number of patients with adverse event: Weight decreased: 2
[1]; all cohorts
  Hyperlipidemia: not observed
[1]; first cycle of treatment (28 days), 2.5, 5.0 or 10.0 mg/day
  Dose-limiting toxicities (DLTs): not observed
[1]; one patient with colon cancer, 5 mg/day, after 142 days of therapy
  Pneumonitis, grade: grade 2
[1]; one patient with colorectal cancer, 10 mg/day, day 98
  Hyperglycemia, grade: Grade 3
[1]; [12]
  Fatigue, grade: Grade 3
  Stomatitis, grade: Grade 3
[1]; overall, nine patients
  Anorexia, all grades, patients: 44%
  Leukopenia, all grades, patients: 33%
  Rash, all grades, patients: 44%
  Thrombocytopenia, all grades, patients: 56%
[2]
  Difference in clearance between Asian and Caucasian patients: no significant differences
[3]; daily dose of 10 mg, esophageal and gastric cancer
  Patients with marked tumor shrinkage: two of three
[3]; patient with gastric adenocarcinoma and liver metastases, 10 mg/day
  Duration of partial response: > 4 months
[4]
  Tumor response: partial response
